In ChEMBL document CHEMBL1148393, “SAR studies of dihydro-beta-agarofuran sesquiterpenes as inhibitors of the multidrug-resistance phenotype in a Leishmania tropica line overexpressing a P-glycoprotein-like transporter” (J Med Chem, 2004):

Tests used:
Format in all cases: functional
Leishmania tropica [1] = assay: Percentage of growth inhibition of multidrug resistance Leishmania tropica Lines at 15 uM
How it was run: (§1)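 Log-phase MDR promastigotes were plated at 3 × 10⁵ cells/well in RPMI 1640-modified medium with 20% FBS and 150 µM DNM. Sesquiterpenes (DMSO stocks diluted in medium) were added and cells kept 72 h at 28 °C. MTT was added for 4 h, formazan dissolved in 20% SDS and A540 read. Growth inhibition is relative to DNM-treated controls without modulator.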

Leishmania tropica [2] = assay: Percentage of growth inhibition of multidrug resistance Leishmania tropica Lines at 1 uM.; how it was run: as §1
Leishmania tropica [3] = assay: Percentage of growth inhibition of multidrug resistance Leishmania tropica Lines at 3 uM.; how it was run: as §1
Leishmania tropica [4] = assay: Percentage of growth inhibition of multidrug resistance Leishmania tropica Lines at 7 uM.; how it was run: as §1
Leishmania tropica [5] = assay: Percent growth inhibition of wild type Leishmania tropica at 1 uM
How it was run: (§2)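 Intrinsic toxicity on the wild-type L. tropica LRC clone, with no DNM present. Log-phase promastigotes were plated at 3 × 10⁵ cells/well in RPMI 1640-modified medium with 20% FBS, with sesquiterpene diluted from DMSO stocks, for 72 h at 28 °C. MTT was added for 4 h, then 20% SDS, and A540 read. Percent growth inhibition is taken against untreated control absorbance.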

Leishmania tropica [6] = assay: Percentage of growth inhibition of wild type Leishmania tropica Lines at 3 uM.; how it was run: as §2
Leishmania tropica [7] = assay: Percentage of growth inhibition of wild type Leishmania tropica Lines at 7 uM.; how it was run: as §2
Leishmania tropica [8] = assay: (§3) Percentage of growth inhibition of wild type Leishmania tropica lines at 15 uM; how it was run: as §2
Leishmania tropica [9] = assay: Percentage of growth inhibition of multidrug resistance Leishmania tropica Lines at 3 uM; how it was run: as §1
Leishmania tropica [10] = assay: as §3; remark: listed apart in the source
How it was run: (§4)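 WT L. tropica LRC-strain promastigotes (log phase, RPMI 1640-modified medium + 20% heat-inactivated FBS, 28 °C) seeded at 3 × 10⁵ cells/well and exposed without DNM to sesquiterpenes diluted from DMSO stocks. After 72 h at 28 °C, MTT (5 mg/mL in PBS) was added for 4 h, formazan dissolved in 20% SDS, A540 read. Growth inhibition (%) calculated relative to untreated control absorbance.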

Leishmania tropica [11] = assay: Percentage of growth inhibition of multidrug resistance Leishmania tropica Lines at 7 uM; Value ranges from 0 to 6%; how it was run: as §1
Leishmania tropica [12] = assay: Percentage of growth inhibition of multidrug resistance Leishmania tropica Lines at 1 uM; how it was run: as §1
Leishmania tropica [13] = assay: Percentage of growth inhibition of wild type Leishmania tropica Lines at 3 uM; how it was run: as §4
Leishmania tropica [14] = assay: Percentage of growth inhibition of wild type Leishmania tropica Lines at 7 uM; how it was run: as §4

| Structure (SMILES) | inhibition at 15 µM (Leishmania tropica [1]) | inhibition at 1 µM (Leishmania tropica [2]) | inhibition at 3 µM (Leishmania tropica [3]) | inhibition at 7 µM (Leishmania tropica [4]) | inhibition at 1 µM (Leishmania tropica [5]) | inhibition at 3 µM (Leishmania tropica [6]) | inhibition at 7 µM (Leishmania tropica [7]) | inhibition at 15 µM (Leishmania tropica [8]) | inhibition at 3 µM (Leishmania tropica [9]) | inhibition at 15 µM (Leishmania tropica [10]) | inhibition at 7 µM (Leishmania tropica [11]) | inhibition at 1 µM (Leishmania tropica [12]) | inhibition at 3 µM (Leishmania tropica [13]) | inhibition at 7 µM (Leishmania tropica [14]) |
| --- | --- | --- | --- | --- | --- | --- | --- | --- | --- | --- | --- | --- | --- | --- |
| CC(=O)O[C@@H]1C2C[C@H](OC(=O)c3ccco3)[C@]3(C)[C@@H](OC(C)=O)[C@@H](OC(=O)c4ccccc4)C[C@](C)(O)C13OC2(C)C (stereo partly specified) | 45% | < 6% | 6% | 14.3% | < 6% | < 6% | < 6% | < 6% |  |  |  |  |  |  |
| CC(=O)O[C@H]1C[C@](C)(O)C23OC(C)(C)C(C[C@H](OC(=O)c4ccco4)[C@]2(C)[C@H]1OC(C)=O)[C@H]3OC(C)=O (stereo partly specified) | 50.6% | < 6% | < 6% | 17.1% | < 6% | < 6% | < 6% | < 6% |  |  |  |  |  |  |
| CC(=O)O[C@H]1[C@@H](OC(=O)c2ccccc2)C[C@](C)(O)C23OC(C)(C)C(C[C@H](OC(=O)c4ccco4)[C@]12C)[C@H]3O (stereo partly specified) | 81.9% | < 6% |  | 41.1% | < 6% | < 6% | < 6% |  | 11.1% | 8% |  |  |  |  |
| CC(=O)O[C@H]1C[C@](C)(O)C23OC(C)(C)C(C[C@H](OC(=O)c4ccco4)[C@]2(C)[C@H]1OC(C)=O)[C@H]3O (stereo partly specified) | 10.9% | < 6% | < 6% |  | < 6% | < 6% | < 6% | < 6% |  |  | 6% |  |  |  |
| COc1ccc(C(=O)O[C@@H]2C3C[C@H](OC(=O)c4ccco4)[C@]4(C)[C@@H](OC(C)=O)[C@@H](OC(C)=O)C[C@](C)(O)C24OC3(C)C)cc1 (stereo partly specified) | 98.4% |  |  | 85% | < 6% | < 6% | < 6% |  | 35.4% | 17.2% |  | 11.9% |  |  |
| CC(=O)O[C@H]1[C@@H](OC(=O)c2ccco2)C[C@](C)(O)C23OC(C)(C)C(C[C@H](OC(=O)c4ccco4)[C@]12C)[C@H]3O (stereo partly specified) | 44.5% | < 6% | < 6% | 28.5% | < 6% | < 6% | < 6% | < 6% |  |  |  |  |  |  |
| CC(=O)O[C@H]1C[C@](C)(O)C23OC(C)(C)C(C[C@H](OC(=O)c4ccco4)[C@]2(C)[C@H]1OC(C)=O)[C@H]3OC(=O)C(C)(C)C (stereo partly specified) | 96.7% |  |  | 82.5% | < 6% | < 6% | < 6% | < 6% | 44.5% |  |  | 18.1% |  |  |
| CC(=O)O[C@H]1[C@@H](OC(=O)c2ccco2)C[C@](C)(O)C23OC(C)(C)C(C[C@H](OC(=O)c4ccco4)[C@]12C)[C@H]3OC(=O)c1ccco1 (stereo partly specified) | 93.5% |  |  | 86.2% | < 6% |  |  |  | 52.9% | 23.4% |  | 10% | 13.8% | 18.1% |
| CCCCCCCCCCCC(=O)O[C@@H]1C2C[C@H](OC(=O)c3ccco3)[C@]3(C)[C@@H](OC(C)=O)[C@@H](OC(C)=O)C[C@](C)(O)C13OC2(C)C (stereo partly specified) | 80.5% | < 6% |  | 29.2% | < 6% | < 6% | < 6% | < 6% | 8.8% |  |  |  |  |  |
| CCCCCCCCCCCC(=O)O[C@@H]1C2C[C@H](OC(=O)c3ccco3)[C@]3(C)[C@@H](OC(C)=O)[C@@H](OC(=O)c4ccccc4)C[C@](C)(O)C13OC2(C)C (stereo partly specified) | 9.2% | < 6% | 6% |  | < 6% | < 6% | < 6% | < 6% |  |  | 6% |  |  |  |
| CC(=O)O[C@H]1C[C@](C)(O)C23OC(C)(C)C(C[C@H](OC(=O)c4ccco4)[C@]2(C)[C@H]1OC(C)=O)[C@H]3OC(=O)c1ccc([N+](=O)[O-])cc1 (stereo partly specified) | 59.5% | < 6% | 6% | 15.5% | < 6% | < 6% | < 6% | < 6% |  |  |  |  |  |  |
| CC(=O)O[C@H]1[C@@H](OC(=O)c2ccccc2)C[C@](C)(O)C23OC(C)(C)C(C[C@H](OC(=O)c4ccco4)[C@]12C)[C@H]3OC(=O)C(F)(F)F (stereo partly specified) | 36.9% | < 6% | < 6% | 9.7% | < 6% | < 6% | < 6% | < 6% |  |  |  |  |  |  |
| CC(=O)O[C@H]1CC[C@](C)(O)C23OC(C)(C)C(C[C@H](OC(=O)c4ccco4)[C@]12C)[C@H]3OC(=O)c1ccco1 (stereo partly specified) | 89.9% |  |  | 89% | < 6% |  |  |  | 66.9% | 24.6% |  | 20.3% | 14.8% | 16.4% |
| CC(=O)O[C@H]1[C@@H](OC(=O)c2ccccc2)C[C@](C)(O)C23OC(C)(C)C(C[C@H](OC(=O)c4ccco4)[C@]12C)[C@H]3OC(=O)c1ccco1 (stereo partly specified) | 92.7% |  |  | 93.7% | < 6% |  |  |  | 74.8% | 35.3% |  | 11.7% | 16.5% | 21.4% |
| CC(=O)O[C@H]1C[C@](C)(O)C23OC(C)(C)C(C[C@H](OC(=O)c4ccco4)[C@]2(C)[C@H]1OC(C)=O)[C@H]3OC(=O)C(F)(F)F (stereo partly specified) | 7.1% | < 6% | 6% |  | < 6% | < 6% | < 6% | < 6% |  |  | 6% |  |  |  |
| CC(=O)O[C@H]1[C@@H](OC(=O)c2ccccc2)C[C@](C)(O)C23OC(C)(C)C(C[C@H](OC(=O)c4ccco4)[C@]12C)[C@H]3OC(=O)C(C)(C)C (stereo partly specified) | 77.6% | < 6% | 11.2% | 25.9% | < 6% | < 6% | < 6% | < 6% |  |  |  |  |  |  |
| CC(=O)O[C@H]1[C@@H](O)C[C@](C)(O)C23OC(C)(C)C(C[C@H](OC(=O)c4ccco4)[C@]12C)[C@H]3OC(=O)c1ccco1 (stereo partly specified) | 28.7% | < 6% | 6% | 9.1% | < 6% | < 6% | < 6% | < 6% |  |  |  |  |  |  |
